Source: ChEMBL document CHEMBL1129604, “Design, synthesis, and evaluation of nonpeptidic inhibitors of human rhinovirus 3C protease” (J Med Chem, 1996)

Experiments:
[1] = molecular target: T1, Human rhinovirus A protease (Human rhinovirus sp., UniProt Q4U254); experiment: Inhibition of human rhinovirus 3C protease; parameters: species or system Rhinovirus B
T1 sequence (Q4U254 whole entry): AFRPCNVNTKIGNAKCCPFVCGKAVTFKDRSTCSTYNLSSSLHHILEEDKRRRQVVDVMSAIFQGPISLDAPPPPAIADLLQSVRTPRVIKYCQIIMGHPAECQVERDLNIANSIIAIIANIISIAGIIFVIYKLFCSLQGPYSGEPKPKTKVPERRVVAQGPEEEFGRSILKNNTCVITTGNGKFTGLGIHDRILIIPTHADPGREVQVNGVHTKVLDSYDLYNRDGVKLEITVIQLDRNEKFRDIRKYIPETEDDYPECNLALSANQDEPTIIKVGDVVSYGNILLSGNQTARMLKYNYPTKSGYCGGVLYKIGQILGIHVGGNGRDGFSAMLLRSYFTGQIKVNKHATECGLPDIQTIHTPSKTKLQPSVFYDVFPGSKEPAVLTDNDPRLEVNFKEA
In short: (§1)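 Buffer was 50 mM Tris pH 7.6, 1 mM EDTA, 2% DMSO at 30 °C. Enzyme and inhibitor were preincubated 10 min before substrate start. Fluorescence ex 336/em 490 nm. Ki came from nonlinear fit of initial velocity versus inhibitor.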

HeLa [2] = experiment: Compound was tested for the 50% toxic concentration against Human Rhinovirus-14 (HRV-14) in Hela cells; format: functional; details: read-out: TC50 (the source's name)
In short: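 HI-HeLa cells in MEM with 10% FBS, mock-infected with medium only, resuspended at 8 × 10^5 cells/mL and incubated with compound. After two days, XTT/PMS was added and formazan was read at 450/650 nm. CC50 is the concentration lowering formazan to 50% of compound-free uninfected cells.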

HeLa [3] = experiment: Compound was tested for the antiviral activity against Human Rhinovirus -14(HRV-14) in HeLa cells; format: functional, cell-based
In short: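 Cell protection assay in HI-HeLa cells (MEM, 10% FBS). Cells were infected with HRV-14 at moi 0.13, resuspended at 8 × 10^5 cells/mL and incubated with compound for two days. XTT/PMS formazan was read at 450/650 nm. EC50 is the concentration restoring formazan to 50% of compound-free uninfected cells.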

[4] = Theuraptic index was reported; format: functional
In short: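 TI is CC50 (uninfected HI-HeLa, XTT formazan) divided by EC50 (HRV-14-infected HI-HeLa, moi 0.13, two days, XTT read at 450/650 nm).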

[5] = molecular target: T2, Neutrophil elastase (Homo sapiens) (UniProt P08246); experiment: (§2) Percentage inhibition of Pancreatic elastase at 100 uM conc of drug
T2 sequence (whole entry): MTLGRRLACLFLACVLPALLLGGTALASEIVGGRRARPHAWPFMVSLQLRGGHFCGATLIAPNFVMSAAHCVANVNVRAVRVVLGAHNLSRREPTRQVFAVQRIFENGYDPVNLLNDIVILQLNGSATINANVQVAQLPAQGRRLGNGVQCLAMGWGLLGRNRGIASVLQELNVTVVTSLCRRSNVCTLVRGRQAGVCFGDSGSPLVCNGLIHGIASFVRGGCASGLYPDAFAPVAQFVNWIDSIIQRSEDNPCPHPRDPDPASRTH

Enterovirus [6] = experiment: Compound was tested for the inhibitory activity of compound towards human rhinovirus-16 3C protease; format: functional, organism-based
In short: (§3)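 3CP from HRV-16, -2 or -89 was cloned from infected-HeLa cDNA (3A C-terminus–3B–3C region), expressed in E. coli and purified. The same FRET assay (1 μM DABCYL/EDANS peptide, 50 mM Tris pH 7.6, 1 mM EDTA, 2% DMSO, 30 °C, 10 min preincubation) was run at 100–200 nM enzyme. Ki was obtained by nonlinear regression of initial velocities.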

[7] = molecular target: T3, Serine protease 1 (Bos taurus) (UniProt P00760); experiment: (§4) Percentage inhibition of bovine trypsin at 100 uM conc of drug
T3 sequence (whole entry): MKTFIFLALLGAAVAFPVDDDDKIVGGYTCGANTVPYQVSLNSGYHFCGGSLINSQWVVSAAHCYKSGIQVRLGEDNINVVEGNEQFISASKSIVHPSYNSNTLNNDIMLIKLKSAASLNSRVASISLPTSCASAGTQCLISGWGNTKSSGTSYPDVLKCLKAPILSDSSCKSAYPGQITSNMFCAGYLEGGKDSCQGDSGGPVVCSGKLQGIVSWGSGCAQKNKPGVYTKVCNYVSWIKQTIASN

Enterovirus [8] = experiment: Compound was tested for the inhibitory activity of compound towards human rhinovirus 3C protease; format: functional, organism-based; in short: as §1
[9] = molecular target: Chymotrypsinogen A (Bos taurus) (UniProt P00766); experiment: (§5) Percentage inhibition of bovine chymotrypsin at 100 uM conc of drug
Enterovirus [10] = experiment: Compound was tested for the inhibitory activity of compound towards human rhinovirus-2 3C protease; format: functional, organism-based; in short: as §3
[11] = (§6) Percentage inhibition of Cathepsin (human liver) at 100 uM conc of drug
Enterovirus [12] = experiment: Compound was tested for the inhibitory activity of compound towards human rhinovirus-89 3C protease; format: functional, organism-based; in short: as §3
[13] = molecular target: Prothrombin (Homo sapiens) (UniProt P00734); experiment: (§7) Percentage inhibition of human thrombin at 100 uM conc of drug
[14] = molecular target: Chymotrypsinogen A (Bos taurus) (UniProt P00766); experiment: as §5; format: functional
[15] = molecular target: T2, Neutrophil elastase (Homo sapiens); experiment: as §2; format: functional
[16] = molecular target: T3, Serine protease 1 (Bos taurus); experiment: as §4; format: functional
[17] = as §6; format: functional
[18] = molecular target: Prothrombin (Homo sapiens) (UniProt P00734); experiment: as §7; format: functional
[19] = Percentage inhibition of Cathepsin (human liver) at 10 uM conc of drug
[20] = molecular target: Chymotrypsinogen A (Bos taurus) (UniProt P00766); experiment: Percentage inhibition of bovine chymotrypsin at 50 uM conc of drug

Row | Compound | Ki [1] | CC50 (HeLa [2]) | EC50 (HeLa [3]) | also measured
1 | NC(=O)c1ccc2c(c1)C(=O)C(=O)N2Cc1cc(O)cc(O)c1 | 0.004 µM | > 100 µM | > 100 µM | –
2 | Cc1ccc(CN2C(=O)C(=O)c3cc(C(N)=O)ccc32)cc1 | 0.01 µM | – | – | –
3 | CN1C(=O)C(=O)c2cc(C(N)=O)ccc21 | – | 270 µM | 66 µM | TI [4]: 4; inhibition [5]: 0%; Ki (Enterovirus [6]): 0.04 µM; inhibition [7]: 0%; Ki (Enterovirus [8]): 0.051 µM; inhibition [9]: 0%; Ki (Enterovirus [10]): 0.077 µM; inhibition [11]: 0%; Ki (Enterovirus [12]): 0.035 µM; inhibition [13]: 0%
4 | CN1C(=O)C(=O)c2cc([S+](C)[O-])ccc21 (configuration not stated) | 8.2 µM | – | – | –
5 | NC(=O)c1ccc2c(c1)C(=O)C(=O)N2C/C=C/c1ccccc1 | – | 9.6 µM | 6.3 µM | TI [4]: 1.5; Ki (Enterovirus [8]): 0.011 µM; inhibition [14]: 67%; inhibition [15]: 40%; inhibition [16]: 0%; inhibition at 100 µM [17]: 27%; inhibition [18]: 34%
6 | NC(=O)c1ccc2c(c1)C(=O)C(=O)N2Cc1ccc(-c2ccccc2)cc1 | 0.048 µM | – | – | –
7 | CN1C(=O)C(=O)c2cc(C#N)ccc21 | 51 µM | – | – | –
8 | CNC(=O)c1ccc2c(c1)C(=O)C(=O)N2C | 12 µM | – | – | –
9 | COc1cccc(CN2C(=O)C(=O)c3cc(C(N)=O)ccc32)c1 | 0.029 µM | 20 µM | > 20 µM | –
10 | NC(=O)c1ccc2c(c1)C(=O)C(=O)N2Cc1ccc2cc(O)ccc2c1 | 0.004 µM | – | – | –
11 | COc1cc(CN2C(=O)C(=O)c3cc(C(N)=O)ccc32)cc(OC)c1 | 0.025 µM | – | – | –
12 | Cc1ccc(CN2C(=O)C(=O)c3cc(C(N)=O)ccc32)cc1C | 0.006 µM | – | – | –
13 | NC(=O)c1ccc2c(c1)C(=O)C(=O)N2Cc1cc2ccccc2s1 | – | 5.6 µM | > 5.6 µM | inhibition [5]: 0%; Ki (Enterovirus [6]): 0.012 µM; inhibition [7]: 0%; Ki (Enterovirus [8]): 0.002 µM; Ki (Enterovirus [10]): 0.0052 µM; inhibition [19]: 0%; inhibition [20]: 25%; Ki (Enterovirus [12]): 0.0011 µM; inhibition [13]: 0%
14 | NC(=O)c1ccc2c(c1)C(=O)C(=O)N2Cc1cccc(O)c1 | 0.011 µM | 20 µM | > 20 µM | –
15 | CN1C(=O)C(=O)c2cc(I)ccc21 | 30 µM | > 100 µM | 71 µM | TI [4]: > 1
16 | CN1C(=O)C(=O)c2cc(Cl)ccc21 | 59 µM | – | – | –
17 | COc1ccc2cc(CN3C(=O)C(=O)c4cc(C(N)=O)ccc43)ccc2c1 | 0.003 µM | – | – | –
18 | COC(=O)c1ccc2c(c1)C(=O)C(=O)N2C | 30 µM | > 100 µM | 56 µM | TI [4]: > 2
19 | NC(=O)c1ccc2c(c1)C(=O)C(=O)N2Cc1ccc2ccccc2c1 | 0.004 µM | 10 µM | > 10 µM | –
20 | CN1C(=O)C(=O)c2ccccc21 | > 100 µM | – | – | –
21 | CN1C(=O)C(=O)c2cc([N+](=O)[O-])ccc21 | 9.7 µM | – | – | –
22 | CN(C)C(=O)c1ccc2c(c1)C(=O)C(=O)N2C | 33 µM | – | – | –
23 | CC(=O)c1ccc2c(c1)C(=O)C(=O)N2C | 1.2 µM | – | – | –
24 | NC(=O)c1ccc2c(c1)C(=O)C(=O)N2CCCc1ccccc1 | 0.027 µM | 7.1 µM | > 7.1 µM | –
25 | CN1C(=O)C(=O)c2cc(C(=O)O)ccc21 | 10 µM | > 100 µM | > 100 µM | –
26 | NC(=O)c1ccc2c(c1)C(=O)C(=O)N2Cc1ccccc1 | 0.019 µM | 50.1 µM | 14.1 µM | TI [4]: 3.5
27 | CN1C(=O)C(=O)c2cc(C(N)=S)ccc21 | 11 µM | – | – | –
